From PubChem BioAssay
FXIa inh: blocks human coagulation factor XIa protease activity; P03951; purified FXIa, Boc-Glu-Ala-Arg-AMC fluorogenic substrate; inhibition, % at 5 µM; 220,000 compounds, 0.14% hits; AID 798;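 active = inhibition of at least 40%; inactive = inhibition below 40%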;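 note: fluorescence of freed AMC excited at 355 nm; 0% = enzyme without compound and 100% = no enzyme blank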
Platelet DG rel: platelet dense granule release activity. 300,000 compounds, 0.22% hits. AID 1663. inhibition, %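 (compounds screened at 7.5 µM in platelet-rich plasma)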. human platelet-rich plasma, SFLLRN dense granule ATP release, luminescence;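 active = mean replicate score, as percent of positive control, at or above 50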
FXIIa inh: inhibitors of human coagulation factor XIIa; purified FXIIa, Boc-QGR-AMC fluorogenic substrate, 2 h; 220,000 compounds, 0.3% hits; AID 800; inhibition, % at 5 µM; in the data active = inhibition above about 40%;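 note: 0% = enzyme with no compound and 100% = blank without enzyme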
KLK5 inh: inhibitors of human kallikrein 5. 210,000 compounds, 0.59% hits. inhibition, % at 5 µM. Q9Y337. recombinant hK5, fluorogenic AMC substrate cleavage;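 active = inhibition of 40% or more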;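 note: 0% = enzyme controls without compound and 100% = no-enzyme blanks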
Target sequence (Q9Y337 67-293 limits assumed): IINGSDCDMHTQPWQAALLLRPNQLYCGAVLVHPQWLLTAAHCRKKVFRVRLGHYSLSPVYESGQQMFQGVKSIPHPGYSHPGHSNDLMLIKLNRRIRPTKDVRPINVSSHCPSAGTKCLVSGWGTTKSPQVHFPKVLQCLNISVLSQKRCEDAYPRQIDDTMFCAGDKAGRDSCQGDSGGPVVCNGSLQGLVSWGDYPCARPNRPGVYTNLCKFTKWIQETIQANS
thrombin 1536: blocks human thrombin protease activity | P00734 | alpha-thrombin, Boc-VPR-AMC fluorogenic substrate cleavage | inhibition, % at 5 µM | 220,000 compounds, 0.26% hits;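 active = inhibition at or above 40%; inactive = inhibition below 40%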;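 note: 0% = enzyme with no compound and 100% = wells without enzyme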
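signal = AMC fluorescence, 355/460 nm | material = human alpha-thrombin enzyme | control set = enzyme without compound as high, wells lacking enzyme as low | times = reaction at room temperature | read-out basis = percent inhibition scaled between no-compound controls and no-enzyme blanks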
Wee1 stabilizer: human Wee1 degradation inhibition, primary screen | P30291 | reporter increase, % at 5 µM | AID 1321 | 220,000 compounds, 1.2% hits | HeLa Luc-Wee1K328M stability, luciferase luminescence; 100% = proteasome inhibitor MG132 effect;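 active = activation above the mean of all tested compounds plus 3 SD, set per screening run, cut at about 8.8% in these data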;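 note: cells exposed to compound for 20 h before luminescence read; 0% = DMSO alone and 100% = MG132 at 30 µM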
The depositor's hits bear a star; ? = inconclusive; · = not tested or not shown. The list is not random: actives were taken first. Their share in the collection is about 1.8%.

SMILES | FXIa inh | Platelet DG rel | FXIIa inh | KLK5 inh | thrombin 1536 | Wee1 stabilizer
CC(C)Oc1ccc(CNC(=S)N/N=C/c2ccc([N+](=O)[O-])cc2)cc1 | -4 | -3 | 53* | -12 | -8 | 0
CC(C)CC(=O)Nc1nnc(S(=O)(=O)N2c3ccccc3CC2C)s1 (stereo not drawn) | · | -2 | · | · | · | ·
CCCc1nc2c(=O)[nH]c3ccccc3c2o1 | 5 | 2 | 16 | 44* | 18 | -1
OCCN1CCN(CC(O)COc2ccc(Cl)cc2)CC1 (stereo not drawn) | 1 | 50* | 4 | -21 | -4 | 3
Cc1cc(NC(=O)COC(=O)c2cccc(S(=O)(=O)N(C)C3CCCCC3)c2)no1 | 7 | -14 | 43* | 9 | 4 | 1
O=C(O)c1cccc(COc2ccccc2Cl)c1 | 0 | 5 | -1 | 4 | -8 | ·
C1CCN(c2nc3nonc3nc2N2CCCCC2)CC1 | 5 | -9 | 15 | -9 | -1 | 10*
COCCNC(=O)C12CC3CC(C1)CC(c1ccccc1)(C3)C2 | 12 | -3 | · | 18 | 18 | 11*
COCCCNC(=O)c1ccccc1Oc1ccccc1 | 0 | -6 | 3 | -4 | -4 | 14*
COC(=O)c1c(SCC(=O)Nc2ccc(C)cc2)nc(=O)[nH]c1C | 29 | -5 | 26 | 74* | 34 | 2
O=C1CC(N2CCN(c3ccc(C(=O)c4ccc(F)cc4)cc3)CC2)C(=O)N1 (stereo not drawn) | 3 | 4 | 16 | 3 | 4 | 8.9*
COc1cc2ccccc2cc1C(=O)NC(=S)Nc1cc(C(=O)O)ccc1C | -1 | -5 | 99* | -4 | -15 | -2
CC1=Nc2cccc([N+](=O)[O-])c2NC(=O)C1 | -1 | · | 11 | -6 | 2 | 15*
COc1ccccc1CNC(=O)c1csc2c1CCCC2 | 0 | 4 | -6 | -6 | -10 | 1
CC(=O)NCCNC(=O)C1CCCCN1S(=O)(=O)c1ccccc1 (stereo not drawn) | -3 | -1 | 2 | 2 | -10 | -1
CCOC(=O)c1c(C)nc2sc3c(=O)n(-c4ccc(OC)cc4)nnc3c2c1-c1ccc(OC)cc1 | 20 | ? | 24 | 45* | 3 | 0
CC(C)(C)C(=O)Nc1ccc(-c2csnn2)cc1 | 7 | -7 | 6 | 2 | -11 | 11*
Cc1ccc(S(=O)(=O)ON2C(=O)c3ccccc3C2=O)c(C)c1 | 57* | · | 47* | 13 | 62* | -1
COC1c2ccccc2C(=O)N1CCc1ccc(Cl)cc1 (stereo not drawn) | · | -3 | · | · | · | ·
C=CCn1c(CCC(O)COCCCCC)n[nH]c1=S (stereo not drawn) | 3 | -3 | 10 | 3 | 1 | -3
c1ccc(CSc2cc3ccccc3[nH]2)cc1 | · | 6 | · | · | · | ·
O=C(NCCO)C(O)C(O)C(=O)NCCO (stereo not drawn) | 13 | -5 | 8 | 18 | 7 | -1
O=C(CN1CCOCC1)N1CCc2ccccc2C(c2ccccc2)C1 (stereo not drawn) | 10 | -3 | -2 | 73* | 20 | -3
Cc1ccc(C)c(NC(=O)CN(C)C(=O)c2cccc(S(=O)(=O)N(C)C)c2)c1 | -4 | -3 | 1 | -4 | -10 | 10*
COc1ccc(-c2coc3cc(O)cc(O)c3c2=O)cc1 | 1 | 3 | 8 | -14 | · | 10*
SMILES | FXIa inh | Platelet DG rel | FXIIa inh | KLK5 inh | thrombin 1536 | Wee1 stabilizer
Oc1c(C(c2cccs2)N2CCOCC2)sc2ncnn12 (stereo not drawn) | 2 | 55* | 12 | -21 | -2 | -2
CCNc1nc(NC(C)C)nc(N(C#N)C(C)C(=O)N(CC)CC)n1 (stereo not drawn) | -3 | 5 | 1 | -4 | -3 | 3
Cc1ccc(S(=O)(=O)Cc2ccc(C(=O)N3CCN(c4cccc(C)c4C)CC3)o2)cc1 | · | 94* | · | · | · | ·
O=C(CCNC(=O)c1ccccc1Cl)Nc1ccc2c(c1)OCO2 | 3 | -3 | 16 | 4 | 6 | -3
CC(=O)NCCc1nc2cc(NC(=O)COc3cccc(C)c3)ccc2n1C | · | 0 | · | · | · | ·
Cc1cccc(-n2ccc(=O)c(C(=O)Nc3ccc(S(=O)(=O)Nc4nccc(C)n4)cc3)n2)c1 | · | -4 | · | · | · | ·
CCOc1cc(/C=N/NC(=O)N/N=C/c2ccc(O)c(OCC)c2)ccc1O | · | 58* | · | · | · | ·
